pKi: −log10 of the molar value.
Target: Amyloid-beta precursor protein (Homo sapiens, UniProt P05067)
Experiment: Inhibition constant against [125I]-7 (TZDM) binding to Amyloid beta 1-40 aggregates
In short: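 Abeta40 peptide aggregated at 0.5 mg/mL in pH 7.4 buffer (10 mM sodium phosphate, 1 mM EDTA), 37 °C for 36-42 h with shaking. Competition in 1 mL of 40% EtOH: fibrils 10-50 nM final, radiotracer 0.05 nM, inhibitors 10^-5 to 10^-10 M. Nonspecific binding with 2 µM thioflavin-T. Incubated 3 h at room temperature, then GF/B filtration with 10% ethanol washes and gamma counting. Ki from nonlinear regression.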

Chain of Amyloid-beta precursor protein (P05067 whole entry): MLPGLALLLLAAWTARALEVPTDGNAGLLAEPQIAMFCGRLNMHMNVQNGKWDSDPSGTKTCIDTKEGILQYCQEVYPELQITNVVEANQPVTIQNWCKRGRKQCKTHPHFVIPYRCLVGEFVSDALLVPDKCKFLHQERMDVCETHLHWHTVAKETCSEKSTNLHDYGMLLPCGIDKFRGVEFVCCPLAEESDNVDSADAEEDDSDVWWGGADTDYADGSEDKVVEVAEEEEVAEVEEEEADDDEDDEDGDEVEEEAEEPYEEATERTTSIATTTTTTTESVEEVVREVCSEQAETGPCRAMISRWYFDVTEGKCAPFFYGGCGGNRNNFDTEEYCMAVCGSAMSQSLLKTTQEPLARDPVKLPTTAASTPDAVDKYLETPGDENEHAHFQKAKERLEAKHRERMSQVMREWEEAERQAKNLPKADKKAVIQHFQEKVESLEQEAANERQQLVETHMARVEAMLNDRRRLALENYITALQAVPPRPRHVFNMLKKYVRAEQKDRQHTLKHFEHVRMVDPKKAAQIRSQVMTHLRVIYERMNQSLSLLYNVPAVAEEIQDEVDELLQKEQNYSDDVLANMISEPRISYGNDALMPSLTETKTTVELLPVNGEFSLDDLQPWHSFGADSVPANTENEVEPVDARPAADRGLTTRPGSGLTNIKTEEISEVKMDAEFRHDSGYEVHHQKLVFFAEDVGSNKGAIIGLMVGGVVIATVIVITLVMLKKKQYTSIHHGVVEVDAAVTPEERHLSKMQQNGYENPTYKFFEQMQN

CNc1ccc(-c2cn3ccccc3n2)cc1
pKi: < 6.00

CN(C)c1ccc(-c2cn3cc(Br)ccc3n2)cc1
pKi: 7.99

CN(C)c1ccc2nc(-c3ccc(Br)cc3)cn2c1
pKi: 6.47

Cc1ccc2nc(-c3ccc(N(C)C)cc3)cn2c1
pKi: 6.62

CNc1ccc(-c2cn3cc(C)ccc3n2)cc1
pKi: < 5.70

— ChEMBL document CHEMBL1145100, “Structure-activity relationship of imidazo[1,2-a]pyridines as ligands for detecting beta-amyloid plaques in the brain” (J Med Chem, 2003)
